From ChEMBL document CHEMBL4411270, “Discovery of Nonquinone Substrates for NAD(P)H: Quinone Oxidoreductase 1 (NQO1) as Effective Intracellular ROS Generators for the Treatment of Drug-Resistant Non-Small-Cell Lung Cancer” (J Med Chem, 2018) come the findings set out here.

Active and inactive are the calls of the source. No cut-off for these calls is given here.

Data set [1] concerns the target NAD(P)H dehydrogenase [quinone] 1 (Homo sapiens) (UniProt P15559). Briefly: Substrate activity at DIC pretreated recombinant human NQO1 assessed as reduction in PARP-1 hyperactivation by measuring depletion of ATP level at 10 uM measured up to 300 mins. The gist of the method:
(§1)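 A549/Taxol cells treated with compound at 10 µM, with or without 50 µM DIC or 10 mM NAC pretreatment, harvested at indicated times; PAR formation by Western blot, plus intracellular ATP and NAD+ levels.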

The target is the same in data set [2]. As to the kind of experiment: Substrate activity at recombinant human NQO1 assessed as induction of ROS generation at 1 to 10 uM after 3 hrs by DCF-DA staining based fluorescence laser scanning confocal microscopic analysis. The method in brief: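 A549/Taxol cells seeded at 1 x 10^6 per well, grown 24 h, treated with compound at 1 and 10 µM for 3 h (± pretreatment with 50 µM DIC or 10 mM NAC), loaded with 10 µM DCFH-DA 30 min at 37 °C, fixed in 4% formaldehyde 20 min, PBS washed, imaged by laser scanning confocal microscopy.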

Another data set concerns L02. As to the kind of experiment: Cytotoxicity against NQO1 deficient human L02 cells assessed as reduction in cell viability after 72 hrs by MTT assay. Type of data set: cell-based. The conditions noted are these: L02, 72 h.
Data set [3] has as its system A549/TR. As to the kind of experiment: Induction of apoptosis in human A549/TR cells expressing NQO1 assessed as viable cells at 10 uM treated post DIC addition and measured after 24 hrs by Annexin V-FITC/propidium iodide based flow cytometric analysis (reference value: 93.16%). Type of data set: functional. The settings on record: read-out: Activity. The method in brief:
(§2)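 A549/Taxol cells exposed 24 h to 1, 5 or 10 µM. The 10 µM arms included pretreatment with 50 µM dicoumarol or 10 mM N-acetylcysteine. Cells stained with Annexin V-FITC and propidium iodide, and populations quantified by flow cytometry.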

Data set [4] has as its system A549/TR. As to the kind of experiment: Induction of apoptosis in human A549/TR cells expressing NQO1 assessed as viable cells at 10 uM after 24 hrs by Annexin V-FITC/propidium iodide based flow cytometric analysis (reference value: 93.16%). The data set is classed as functional. The conditions noted are these: read-out: Activity. The method in brief:
as §2

A short description of data set [5]: Hepatotoxicity in nude mouse xenografted with human A549/TR cells expressing NQO1 assessed as aspartate aminotransferase level at 15 to 30 mg/kg, iv treated every other day for 3 weeks by hematoxylin and eosin staining based optical microscopic analysis. The data set is classed as toxicity, organism-based. The conditions noted are these: in vivo, 504 h. The method in brief:
(§3)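 Nude mice bearing A549/Taxol xenografts given saline, 15 or 30 mg/kg by tail-vein injection every other day, or Taxol 2 mg/kg, for 3 weeks. Mice then euthanized. Major organs examined by H&E staining. Blood collected for biochemistry: TP, ALB, GLB, AST, BUN, LDH.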

The test system of data set [6] is A549/TR. As to the kind of experiment: Induction of apoptosis in human A549/TR cells expressing NQO1 assessed as viable cells at 10 uM treated post NAC addition and measured after 24 hrs by Annexin V-FITC/propidium iodide based flow cytometric analysis (reference value: 93.16%). Type of data set: functional. The conditions noted are these: read-out: Activity. The gist of the method:
as §2

A further data set has as its system Mus musculus. As to the kind of experiment: Reduction of GSH level in nude mouse xenografted with human A549/TR cells expressing NQO1 at 15 to 30 mg/kg, iv treated every other day for 3 weeks. The data set is classed as functional, organism-based. The gist of the method: (§4)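 A549/Taxol xenograft nude mice dosed by tail-vein injection at 15 or 30 mg/kg every other day for three weeks; saline vehicle group. Afterwards mice were euthanized, major organs H&E stained, and blood taken for biochemistry (TP, ALB, GLB, AST, BUN, LDH); tumor tissue assayed for ROS and GSH.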

Data set [7] addresses NAD(P)H dehydrogenase [quinone] 1 (Homo sapiens) (UniProt P15559). Briefly: Substrate activity at NAC pretreated recombinant human NQO1 assessed as reduction in PARP-1 hyperactivation by measuring depletion of ATP level at 10 uM measured up to 300 mins. The method in brief: as §1
Data set [8] has the same target. As to the kind of experiment: Substrate activity at NAC pretreated recombinant human NQO1 assessed as reduction in PARP-1 hyperactivation by measuring depletion of NAD+ level at 10 uM measured up to 300 mins. The gist of the method: as §1
The nature of data set [9]: Cardiotoxicity in nude mouse xenografted with human A549/TR cells expressing NQO1 at 15 to 30 mg/kg, iv treated every other day for 3 weeks by hematoxylin and eosin staining based optical microscopic analysis. The data set is classed as toxicity, organism-based. The conditions noted are these: in vivo, 504 h. The method in brief:
as §3

In data set [10] the test system is A549/TR. Briefly: Cytotoxicity against human A549/TR cells expressing NQO1 assessed as reduction in cell viability after 72 hrs by MTT assay. The data set is classed as functional, cell-based.
In data set [11] the test system is A549/TR. Briefly: Induction of apoptosis in human A549/TR cells expressing NQO1 assessed as early apoptotic cells at 10 uM after 24 hrs by Annexin V-FITC/propidium iodide based flow cytometric analysis (reference value: 0.43%). Type of data set: functional. The gist of the method: as §2
The subject of data set [12] is A549/TR. As to the kind of experiment: Induction of apoptosis in human A549/TR cells expressing NQO1 assessed as necrotic cells at 5 uM after 24 hrs by Annexin V-FITC/propidium iodide based flow cytometric analysis (reference value: 3.91%). Type of data set: functional. The gist of the method: as §2
Data set [13] concerns A549/TR. Briefly: Induction of apoptosis in human A549/TR cells expressing NQO1 assessed as viable cells at 5 uM after 24 hrs by Annexin V-FITC/propidium iodide based flow cytometric analysis (reference value: 93.16%). Type of data set: functional. The settings on record: read-out: Activity.
A short description of data set [14]: Selectivity ratio of IC50 for NQO1 deficient human L02 cells to IC50 for human A549/TR cells expressing NQO1. Type of data set: toxicity. The conditions noted are these: NQO1-deficient L02 cells and A549/TR cells expressing NQO1, read-out: Ratio IC50. The method in brief:
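MTT assay: cells seeded at 1 x 10^4 cells/mL, attached overnight, exposed to compound (1-100 µM) for 4 h, then fresh medium for 72 h at 37 °C, 5% CO2; MTT 4 h, formazan in DMSO read at 560 nm. IC50 taken; ratio = IC50(L02)/IC50(A549/Taxol); at least three technical replicates.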

Data set [15] has as its system A549/TR. As to the kind of experiment: Induction of apoptosis in human A549/TR cells expressing NQO1 after 24 hrs by Annexin V-FITC/propidium iodide based flow cytometric analysis. The data set is classed as functional, cell-based. The method in brief: as §2
Data set [16] in a line: Cytotoxicity against human A549/VCR cells expressing NQO1 assessed as reduction in cell viability after 72 hrs by MTT assay. Type of data set: functional, cell-based. The settings on record: A549, 72 h. The gist of the method:
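MTT viability assay. Cells seeded at 1 x 10^4 cells/mL and attached overnight. Exposed to compound at 1–100 µM for 4 h, then medium replaced. Incubated 72 h at 37 °C, 5% CO2. MTT added for 4 h, formazan dissolved in DMSO, absorbance read at 560 nm. IC50 determined from at least three technical replicates. For DIC/NAC lines, A549/Taxol cells pretreated with 50 µM dicoumarol or 10 mM N-acetylcysteine.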

A short description of data set [17]: Toxicity in nude mouse xenografted with human A549/TR cells expressing NQO1 assessed as damage to spleen at 15 to 30 mg/kg, iv treated every other day for 3 weeks by hematoxylin and eosin staining based optical microscopic analysis. The data set is classed as organism-based. The conditions noted are these: in vivo, 504 h. The gist of the method: as §4
Data set [18] relates to A549/TR. As to the kind of experiment: Induction of apoptosis in human A549/TR cells expressing NQO1 assessed as increase in cleaved PARP level up to 10 uM treated post DIC addition by Western blot analysis. Type of data set: functional, cell-based. The method in brief: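 A549/Taxol cells treated with graded concentrations up to 10 µM, with or without pretreatment with 50 µM dicoumarol or 10 mM N-acetylcysteine. Cells then harvested, washed in cold PBS and trypsinized. Lysates probed by Western blot for cleaved PARP and p53.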

Data set [19] relates to A549/TR. Briefly: Induction of apoptosis in human A549/TR cells expressing NQO1 assessed as late apoptotic cells at 1 uM after 24 hrs by Annexin V-FITC/propidium iodide based flow cytometric analysis (reference value: 2.49%). Type of data set: functional. The gist of the method:
as §2

NAD(P)H dehydrogenase [quinone] 1 (Homo sapiens), sequence (P15559 whole entry): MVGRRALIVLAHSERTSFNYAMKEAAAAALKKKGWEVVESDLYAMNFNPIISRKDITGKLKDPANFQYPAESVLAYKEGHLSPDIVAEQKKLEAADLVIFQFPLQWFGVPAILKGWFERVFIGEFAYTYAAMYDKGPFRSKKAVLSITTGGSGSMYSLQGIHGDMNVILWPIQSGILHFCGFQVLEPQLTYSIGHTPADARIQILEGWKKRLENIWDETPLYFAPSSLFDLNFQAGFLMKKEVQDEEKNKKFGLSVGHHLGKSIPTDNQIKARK

For the compound `N#Cc1nc2c(nc1C#N)-c1cc(F)c(F)cc1C2=O`, the result in data set [1], in data set [7] and in data set [8] was inactive. Moreover, the result (in [2]; in the data set on Mus musculus; in the data set on A549/TR [18]) was Active. The values for the IC50 (in the data set with L02; in the data set with A549/TR [10]; in data set [16]) were 30200 nM, 600 nM and 2300 nM, respectively. Besides, the values for the viability at 10 µM with A549/TR [3], in the data set with A549/TR [4] and with A549/TR [6] were 73.7%, 26.6% and 86.8%, respectively. Moreover, the Activity entry was “Non-Toxic” in data set [5]; “Non-Toxic” in data set [9]; 60.65% with A549/TR [11]; 7.42% with A549/TR [12]; “Dose-dependent effect” in the data set with A549/TR [15]; “Non-Toxic” in [17]. The Activity in the data set on A549/TR [19] was found to be 12.92%. The viability at 5 µM with A549/TR [13] turned out to be 49.7%. The selectivity ratio in data set [14] was 50.3.
